Laboratory results as given in ChEMBL document CHEMBL1157589, “Antifungal 3,5-disubstituted furanones: From 5-acyloxymethyl to 5-alkylidene derivatives” (Bioorg Med Chem, 2010).
≈ marks a conversion by molar mass, not a printed value.

Experiments:
[1] = system: Trichophyton mentagrophytes; assay: Antifungal activity against Trichophyton mentagrophytes 445 after 120 hrs by microdilution method; assay type: functional; details: Trichophyton mentagrophytes, 445, 120 h
Method in brief: (§1)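 Dermatophyte held on Sabouraud dextrose agar. M27-A microdilution in MOPS-buffered (0.165 M, pH 7.0) RPMI 1640 with L-glutamine. DMSO ≤2% final; twofold dilutions 500–0.48. Inoculum 5 × 10³ ± 0.2 cfu mL⁻¹ final. Incubated at 35 °C; MIC read visually at 72 and 120 h as 80% inhibition of control growth; determined twice in duplicate.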

[2] = system: Trichophyton mentagrophytes; assay: Antifungal activity against Trichophyton mentagrophytes 445 after 72 hrs by microdilution method; assay type: functional; details: Trichophyton mentagrophytes, 445, 72 h; method in brief: as §1
[3] = system: Candida albicans; assay: Antifungal activity against Candida albicans ATCC 90028 after 24 hrs by microdilution method; assay type: functional; details: ATCC 90028, 24 h
Method in brief: (§2)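 Yeasts held on Sabouraud dextrose agar. MIC by NCCLS M27-A broth microdilution in RPMI 1640 with L-glutamine, buffered with 0.165 M MOPS to pH 7.0. Compounds in DMSO (≤2% final), twofold dilutions 500–0.48. Final inoculum 5 × 10³ ± 0.2 cfu mL⁻¹. Incubated at 35 °C; absorbance at 540 nm read at 24 and 48 h. MIC is 80% growth inhibition versus control; run twice in duplicate.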

[4] = system: Trichosporon beigelii; assay: Antifungal activity against Trichosporon beigelii 1188 after 48 hrs by microdilution method; assay type: functional; details: Trichosporon beigelii, 1188, 48 h; method in brief: as §2
[5] = system: Aspergillus fumigatus; assay: Antifungal activity against Aspergillus fumigatus 231 after 48 hrs by microdilution method; assay type: functional; details: Aspergillus fumigatus, 231, 48 h
Method in brief: (§3)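 Filamentous strains held on Sabouraud dextrose agar. NCCLS M27-A broth microdilution in RPMI 1640 with L-glutamine and 0.165 M MOPS, pH 7.0. DMSO diluent ≤2% final; twofold dilutions 500–0.48. Inoculum 5 × 10³ ± 0.2 cfu mL⁻¹ final.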

[6] = system: Candida albicans; assay: Antifungal activity against Candida albicans ATCC 90028 after 48 hrs by microdilution method; assay type: functional; details: ATCC 90028, 48 h; method in brief: as §2
[7] = system: CCRF-CEM; assay: Cytostatic activity against human CCRF-CEM cells after 72 hrs by XTT assay; assay type: functional, cell-based
Method in brief: (§4)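 Leukemia cells (L1210 ATCC CCL 219, CCRF-CEM ATCC CCL 119, HL-60 ATCC CCL 240) grown in 24-well plates in RPMI 1640 with fetal calf serum. Growth assessed 72 h after drug addition. Viability measured by XTT spectrophotometric assay; potency given as IC50.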

[8] = system: Nakaseomyces glabratus; assay: Antifungal activity against Candida glabrata 20/I after 24 hrs by microdilution method; assay type: functional; method in brief: as §2
[9] = system: HeLa S3; assay: Cytostatic activity against human HeLaS3 cells after 48 hrs by XTT assay
[10] = system: Trichosporon beigelii; assay: Antifungal activity against Trichosporon beigelii 1188 after 24 hrs by microdilution method; assay type: functional; details: Trichosporon beigelii, 1188, 24 h; method in brief: as §2
[11] = system: Candida parapsilosis; assay: Antifungal activity against Candida parapsilosis ATCC 22019 after 48 hrs by microdilution method; assay type: functional; details: Lodderomyces parapsilosis, ATCC 22019, 48 h; method in brief: as §2
[12] = system: Lichtheimia corymbifera; assay: Antifungal activity against Absidia corymbifera 272 after 24 hrs by microdilution method; assay type: functional; details: Lichtheimia corymbifera, 272, 24 h; method in brief: as §3
[13] = system: Candida tropicalis; assay: Antifungal activity against Candida tropicalis 156 after 24 hrs by microdilution method; assay type: functional; details: Candida tropicalis, 156, 24 h; method in brief: as §2
[14] = system: Pichia kudriavzevii; assay: Antifungal activity against Candida krusei ATCC 6258 after 24 hrs by microdilution method; assay type: functional; details: ATCC 6258, 24 h; method in brief: as §2
[15] = system: Pichia kudriavzevii; assay: Antifungal activity against Candida krusei E28 after 24 hrs by microdilution method; assay type: functional; details: E28, 24 h; method in brief: as §2
[16] = system: HL-60; assay: Cytostatic activity against human HL60 cells after 72 hrs by XTT assay; assay type: functional, cell-based; method in brief: as §4
[17] = system: Candida tropicalis; assay: Antifungal activity against Candida tropicalis 156 after 48 hrs by microdilution method; assay type: functional; details: Candida tropicalis, 156, 48 h; method in brief: as §2
[18] = system: Aspergillus fumigatus; assay: Antifungal activity against Aspergillus fumigatus 231 after 24 hrs by microdilution method; assay type: functional; details: Aspergillus fumigatus, 231, 24 h; method in brief: as §3
[19] = system: Pichia kudriavzevii; assay: Antifungal activity against Candida krusei E28 after 48 hrs by microdilution method; assay type: functional; details: E28, 48 h; method in brief: as §2
[20] = system: Nakaseomyces glabratus; assay: Antifungal activity against Candida glabrata 20/I after 48 hrs by microdilution method; assay type: functional; method in brief: as §2
[21] = system: Clavispora lusitaniae; assay: Antifungal activity against Candida lusitaniae 2446/I after 24 hrs by microdilution method; assay type: functional; method in brief: as §2
[22] = system: Lichtheimia corymbifera; assay: Antifungal activity against Absidia corymbifera 272 after 48 hrs by microdilution method; assay type: functional; details: Lichtheimia corymbifera, 272, 48 h; method in brief: as §3
[23] = system: L1210; assay: Cytostatic activity against mouse L1210 cells after 72 hrs by XTT assay; assay type: functional, cell-based; method in brief: as §4
[24] = system: Candida parapsilosis; assay: Antifungal activity against Candida parapsilosis ATCC 22019 after 24 hrs by microdilution method; assay type: functional; details: Lodderomyces parapsilosis, ATCC 22019, 24 h; method in brief: as §2
[25] = system: Candida albicans; assay: Antifungal activity against Candida albicans ATCC 44859 after 48 hrs by microdilution method; assay type: functional; details: ATCC 44859, 48 h; method in brief: as §2
[26] = system: Pichia kudriavzevii; assay: Antifungal activity against Candida krusei ATCC 6258 after 48 hrs by microdilution method; assay type: functional; details: ATCC 6258, 48 h; method in brief: as §2
[27] = system: Candida albicans; assay: Antifungal activity against Candida albicans ATCC 44859 after 24 hrs by microdilution method; assay type: functional; details: ATCC 44859, 24 h; method in brief: as §2
[28] = system: Clavispora lusitaniae; assay: Antifungal activity against Candida lusitaniae 2446/I after 48 hrs by microdilution method; assay type: functional; method in brief: as §2

For `O=C1OC(COc2ccc(C(=O)O)cc2)C=C1c1ccc(Br)cc1` (stereo unspecified), the MIC80 [1] was 0.97 µM (≈ 0.378 µg/mL), the MIC80 [2] was 0.97 µM (≈ 0.378 µg/mL) and the MIC80 [3] was 0.97 µM (≈ 0.378 µg/mL). The MIC80 [4] was 15.6 µM (≈ 6.08 µg/mL), the MIC80 [5] was 3.9 µM (≈ 1.52 µg/mL) and the MIC80 [6] was 3.9 µM (≈ 1.52 µg/mL). It also gave an IC50 ([7]; Homo sapiens, CCRF-CEM, 72 h, read-out: IC50) of 8.7 µM, an MIC80 [8] of 0.97 µM (≈ 0.378 µg/mL) and an IC50 ([9]; Homo sapiens, HeLa S3, 48 h, read-out: IC50) of 2.69 µM. The MIC80 [10] was 7.81 µM (≈ 3.04 µg/mL), the MIC80 [11] was 15.6 µM (≈ 6.08 µg/mL) and the MIC80 [12] was 15.6 µM (≈ 6.08 µg/mL). For the same molecule, the MIC80 [13] was 3.9 µM (≈ 1.52 µg/mL), the MIC80 [14] was 7.81 µM (≈ 3.04 µg/mL) and the MIC80 [15] was 7.81 µM (≈ 3.04 µg/mL). It also gave an IC50 ([16]; Homo sapiens, HL-60, 72 h, read-out: IC50) of 19.4 µM, an MIC80 [17] of 7.81 µM (≈ 3.04 µg/mL) and an MIC80 [18] of 1.95 µM (≈ 0.759 µg/mL). It also gave an MIC80 [19] of 15.6 µM (≈ 6.08 µg/mL), an MIC80 [20] of 1.95 µM (≈ 0.759 µg/mL) and an MIC80 [21] of 3.9 µM (≈ 1.52 µg/mL). The MIC80 [22] was 62.5 µM (≈ 24.3 µg/mL), the IC50 ([23]; Mus musculus, L1210, 72 h, read-out: IC50) was 12.3 µM and the MIC80 [24] was 7.81 µM (≈ 3.04 µg/mL). The MIC80 [25] was 1.95 µM (≈ 0.759 µg/mL), the MIC80 [26] was 15.6 µM (≈ 6.08 µg/mL) and the MIC80 [27] was 0.48 µM (≈ 0.187 µg/mL). It also gave an MIC80 [28] of 7.81 µM (≈ 3.04 µg/mL).
With `O=C1O/C(=C\COC(=O)c2ccccc2)C=C1c1ccc(Br)cc1` the MIC80 [1] was greater than 500 µM, the MIC80 [2] was greater than 500 µM and the MIC80 [3] was greater than 500 µM. For the same molecule, the MIC80 [4] was greater than 500 µM, the MIC80 [5] was greater than 500 µM and the MIC80 [6] was greater than 500 µM. For the same molecule, the IC50 ([7]; ccrf-cem) was “Not Active”, the MIC80 [8] was greater than 500 µM and the IC50 ([9]; hela s3) was “Not Active”. It also gave an MIC80 [10] greater than 500 µM, an MIC80 [11] greater than 500 µM and an MIC80 [12] greater than 500 µM. For the same molecule, the MIC80 [13] was greater than 500 µM, the MIC80 [14] was greater than 500 µM and the MIC80 [15] was greater than 500 µM. For the same molecule, the IC50 ([16]; hl-60) was “Not Active”, the MIC80 [17] was greater than 500 µM and the MIC80 [18] was greater than 500 µM. For the same molecule, the MIC80 [19] was greater than 500 µM, the MIC80 [20] was greater than 500 µM and the MIC80 [21] was greater than 500 µM. For the same molecule, the MIC80 [22] was greater than 500 µM, the IC50 ([23]; l1210) was “Not Active” and the MIC80 [24] was greater than 500 µM. For the same molecule, the MIC80 [25] was greater than 500 µM, the MIC80 [26] was greater than 500 µM and the MIC80 [27] was greater than 500 µM. For the same molecule, the MIC80 [28] was greater than 500 µM.
